The source made the active and inactive calls. The rule behind the calls is not given here.
What was measured:
[1] = Cytotoxicity against human QSG7701 cells assessed as inhibition rate at 100 uM measured after 48 hrs by MTT assay; type: cell-based; details: read-out: INH
Procedure, shortened: (§1)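 Normal liver cells were grown in DMEM with 10% FBS plus penicillin/streptomycin at 37 °C, 5% CO₂. They were seeded at 5 × 10⁵ cells/mL and incubated 24 h. Compounds from DMSO stock were added at final 50 or 100 µM (DMSO <1%), in triplicate, for 48 h. MTT was added for 4 h, formazan dissolved in DMSO, A495 read, and inhibition rate calculated.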

[2] = tested on: A549; experiment: Antiproliferative activity against human A549 cells assessed as growth inhibition measured after 48 hrs by MTT assay; type: functional, cell-based; details: A549, 48 h
Procedure, shortened: (§2)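 Compounds dissolved in DMSO and diluted in medium to final 0.5–50 µM (final DMSO <1%). Cells were grown in DMEM with 10% FBS, penicillin and streptomycin at 37 °C, 5% CO₂. They were seeded at 5 × 10⁵ cells/mL, incubated 24 h, then treated in triplicate per concentration for 48 h. MTT was added for 4 h, formazan dissolved in DMSO, absorbance read at 495 nm, and IC50 derived.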

[3] = tested on: HepG2; experiment: Antiproliferative activity against human HepG2 cells assessed as growth inhibition measured after 48 hrs by MTT assay; type: functional, cell-based; details: HepG2, 48 h; procedure, shortened: as §2
[4] = Cytotoxicity against human QSG7701 cells assessed as inhibition rate at 50 uM measured after 48 hrs by MTT assay; type: cell-based; details: read-out: INH; procedure, shortened: as §1
[5] = Cytotoxicity against human HL7702 cells assessed as inhibition rate at 100 uM measured after 48 hrs by MTT assay; type: cell-based, L02; details: read-out: INH; procedure, shortened: as §1
[6] = Cytotoxicity against human HL7702 cells assessed as inhibition rate at 50 uM measured after 48 hrs by MTT assay; type: cell-based, L02; details: read-out: INH; procedure, shortened: as §1
[7] = tested on: HCT-116; experiment: Antiproliferative activity against human HCT116 cells assessed as growth inhibition measured after 48 hrs by MTT assay; type: functional, cell-based; details: HCT-116, 48 h; procedure, shortened: as §2
[8] = target: Mitogen-activated protein kinase 14 (Homo sapiens) (UniProt Q16539); experiment: Inhibition of p38-alpha (unknown origin) at 50 uM
Chain of Mitogen-activated protein kinase 14 (Homo sapiens) (Q16539 whole entry): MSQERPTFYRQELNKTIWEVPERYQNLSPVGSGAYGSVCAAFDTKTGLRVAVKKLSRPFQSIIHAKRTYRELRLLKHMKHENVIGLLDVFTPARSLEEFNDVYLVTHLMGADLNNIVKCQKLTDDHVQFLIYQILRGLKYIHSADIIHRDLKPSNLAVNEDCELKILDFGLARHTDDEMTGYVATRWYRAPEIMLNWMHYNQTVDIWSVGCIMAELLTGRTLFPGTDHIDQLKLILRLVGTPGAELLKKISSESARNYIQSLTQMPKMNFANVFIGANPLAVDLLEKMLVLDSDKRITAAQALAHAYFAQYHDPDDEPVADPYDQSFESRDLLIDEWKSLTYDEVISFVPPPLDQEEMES
Procedure, shortened: (§3)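 Kinase-Glo Plus luminescent assay. Enzyme, substrate, ATP and compound were mixed in 25 mM HEPES pH 7.4 with 10 mM MgCl₂ and incubated 1 h at 30 °C. The reaction was stopped with an equal volume of Kinase-Glo Plus reagent. Luminescence reflects remaining ATP, inversely related to kinase activity, and is reported as percent inhibition at a single concentration.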

[9] = target: RAF proto-oncogene serine/threonine-protein kinase (Homo sapiens) (UniProt P04049); experiment: Inhibition of Raf1 (unknown origin) at 50 uM; procedure, shortened: as §3
Chain of RAF proto-oncogene serine/threonine-protein kinase (Homo sapiens) (P04049 whole entry): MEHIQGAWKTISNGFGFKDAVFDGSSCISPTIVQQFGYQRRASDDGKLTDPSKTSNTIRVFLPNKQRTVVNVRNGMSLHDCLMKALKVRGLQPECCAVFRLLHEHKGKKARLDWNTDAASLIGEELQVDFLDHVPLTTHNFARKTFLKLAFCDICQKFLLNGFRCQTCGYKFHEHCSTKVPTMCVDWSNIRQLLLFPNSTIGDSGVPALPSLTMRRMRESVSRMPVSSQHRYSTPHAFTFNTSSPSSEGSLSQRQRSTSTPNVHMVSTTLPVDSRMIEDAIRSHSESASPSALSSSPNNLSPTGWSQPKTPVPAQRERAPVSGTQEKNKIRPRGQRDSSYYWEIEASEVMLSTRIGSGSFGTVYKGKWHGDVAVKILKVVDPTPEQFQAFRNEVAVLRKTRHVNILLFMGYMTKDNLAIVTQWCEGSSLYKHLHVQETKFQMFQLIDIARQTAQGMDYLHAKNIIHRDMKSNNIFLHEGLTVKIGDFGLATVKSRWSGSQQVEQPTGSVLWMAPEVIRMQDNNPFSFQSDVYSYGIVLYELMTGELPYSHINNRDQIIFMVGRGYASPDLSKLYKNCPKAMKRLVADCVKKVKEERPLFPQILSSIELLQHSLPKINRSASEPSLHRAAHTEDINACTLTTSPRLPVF

[10] = target: Mitogen-activated protein kinase 14 (Homo sapiens) (UniProt Q16539); experiment: Inhibition of p38-alpha (unknown origin) at 100 uM; procedure, shortened: as §3

IC50 [2] | IC50 [3] | IC50 [7] | inhibition [8] | inhibition [9] | inhibition [10] | Compound | cytotoxicity at 48 h, 100 µM [1] | cytotoxicity at 48 h, 50 µM [4] | cytotoxicity at 48 h, 100 µM [5] | cytotoxicity at 48 h, 50 µM [6]
> 50 µM | 30.7 µM | 27.9 µM | – | – | – | CCc1ccc2oc(-c3ccc(NC(=O)Nc4cccc(Cl)c4)cc3Cl)cc(=O)c2c1 | 18% | 12.6% | 37.2% | 9.4%
– | – | – | inactive | inactive | – | Nc1ccc(-c2cc(=O)c3ccc(O)cc3o2)c(Cl)c1 | – | – | – | –
> 50 µM | > 50 µM | > 50 µM | – | – | – | CCc1ccc2oc(-c3ccc(NC(=O)Cc4ccc(F)cc4)cc3Cl)cc(=O)c2c1 | 36.9% | 16.2% | 45.2% | 29.1%
– | – | – | 106% | – | – | Oc1ccc(-c2nc(-c3ccc(F)cc3)c(-c3ccncc3)[nH]2)cc1 | – | – | – | –
> 50 µM | 19.8 µM | > 50 µM | – | – | – | CCc1ccc2oc(-c3ccc(NC(=O)Cc4cccc(F)c4)cc3Cl)cc(=O)c2c1 | 27.4% | 22.4% | 44.6% | 20.4%
– | – | – | – | 27% | 14.5% | CCc1ccc2oc(-c3ccc(N)cc3Cl)cc(=O)c2c1 | – | – | – | –
16.8 µM | 12.2 µM | 25.9 µM | – | – | – | O=C(Nc1cccc(Cl)c1)Nc1ccc(-c2cc(=O)c3ccc(O)cc3o2)c(Cl)c1 | 43.2% | 34.6% | 83.8% | 80.2%

Source: ChEMBL document CHEMBL2331396, “Exploration of 1-(3-chloro-4-(4-oxo-4H-chromen-2-yl)phenyl)-3-phenylurea derivatives as selective dual inhibitors of Raf1 and JNK1 kinases for anti-tumor treatment” (Bioorg Med Chem, 2013)
